Mdm2 ligase inh: inhibitors of human Mdm2 E3 ubiquitin ligase; Q00987; hit rate 0.11% among 210,000; cell-based MDM2 ubiquitination luciferase reporter, 2 h; 0 = plate control, 100 = twice control, blank-subtracted; signal enhancement, % at 5 µM; AID 1230;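 active = signal enhancement of 30% or more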;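 note: luminescence tracks abundance of the self-degrading MDM2-luciferase fusion protein; higher signal means inhibition of MDM2 E3 ligase activity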
Target sequence (Q00987 whole entry, looked up, the tested form may be a part): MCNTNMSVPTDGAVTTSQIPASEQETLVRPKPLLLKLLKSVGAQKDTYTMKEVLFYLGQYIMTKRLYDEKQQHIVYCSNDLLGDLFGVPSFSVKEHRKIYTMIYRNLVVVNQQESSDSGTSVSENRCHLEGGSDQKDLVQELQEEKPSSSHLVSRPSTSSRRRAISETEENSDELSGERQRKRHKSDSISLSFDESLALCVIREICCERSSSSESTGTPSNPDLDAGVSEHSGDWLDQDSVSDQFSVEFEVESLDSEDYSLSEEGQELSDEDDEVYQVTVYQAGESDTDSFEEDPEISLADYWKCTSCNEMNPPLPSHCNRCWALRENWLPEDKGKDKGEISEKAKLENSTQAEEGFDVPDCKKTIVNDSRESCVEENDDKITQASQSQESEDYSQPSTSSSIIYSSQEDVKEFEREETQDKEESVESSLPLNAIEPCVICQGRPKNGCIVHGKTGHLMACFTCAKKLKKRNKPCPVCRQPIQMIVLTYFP
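system = mammalian cells stably expressing self-ubiquitinating, self-degrading MDM2 E3–luciferase fusion | quantity = 2000 cells per well seeded | incubation = 4 h cell settling then 2 h compound exposure, 37 °C | signal = SteadyLite luminescence, 15 min reagent step | benchmarks = plate control and blank wells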
Hep lipid drop: modulators of hepatic lipid droplet formation. inhibition, % at 6.5 µM. hit rate 0.4% among 240,000. AML12 mouse hepatocytes, oleate lipid droplets, BODIPY imaging. AID 1656;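 active = lipid droplet intensity inhibited by at least 50%, with more than 500 cells counted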
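Material – mouse AML12 hepatocyte cell line, fixed after treatment · Compound dosing – one dose, 6.5 µM compound · Times – compound with oleate, overnight · Measured by – Image-based BODIPY and DAPI two-channel analysis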
pCIP destab: lowers stability of the mouse p/CIP coactivator protein. Q05BA5. F442A p/CIP-EGFP cells, EGFP fluorescence, 16 h. decrease of EGFP signal, % at 10 µM. hit rate 0.01% among 290,000. AID 1984;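 active = EGFP signal decrease of at least 30% at 10 µM or well 3 SD below plate mean, unless failing retest; inactive = the rest, including hits failing retest or dose response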
Hep lipid conf: hepatic lipid droplet formation inhibition, confirmed | shares compounds with Hep lipid drop | AML12 mouse hepatocytes, BODIPY lipid droplet imaging; droplets induced with 100 µM oleic acid | inhibition, % at 5.2 µM | hit rate 65% among 870 | AID 463183;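 active = inhibition of lipid droplet metric at least 50%, with more than 300 cells in each of four replicates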;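 note: plate controls were DMSO with oleic acid for no effect and 5 µM Triacsin-C for full effect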
AML12 cytotox: AML12 hepatocyte cytotoxicity (counter-screen); z-score at 5 µM; hit rate 3% among 870; AML12 mouse hepatocytes, DAPI nuclear morphology cytotoxicity imaging; active compounds read high; cells fed 100 µM oleate overnight; AID 463200; shares compounds with Hep lipid drop; in the data active = z-score above about 6.3;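 note: compound exposure lasted overnight at 37 °C before fixation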
AML12 tox ATP: AML12 hepatocyte cytotoxicity, confirmed; 530 tested, under 10 active; shares compounds with Hep lipid drop; AID 463219; AML12 mouse hepatocyte viability, ATP luminescence; cells loaded with 100 µM oleic acid; cytotoxicity, % at 50 µM;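 active = cytotoxicity above 50% in each of four replicates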;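 note: compound exposure lasted overnight at 37 °C before the ATP read; 0% = DMSO-treated cells and 100% = wells with no cells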
The depositor's hits bear a star; ? = inconclusive; / = no result given. The sample as a whole holds a higher share of hits than the screen did.

SMILES	Mdm2 ligase inh	Hep lipid drop	pCIP destab	Hep lipid conf	AML12 cytotox	others
COc1cc(/C=N/Nc2nc(C)cc(C)n2)ccc1OC(=O)c1ccco1	-7	1	-2	/	/
CN1CCN(NC(=O)NC2CCCCC2)CC1	/	4	-4	/	/
COCCNC(=O)/C(C#N)=C/c1cccc(/C=C(\C#N)C(=O)NCCOC)c1	70*	-19	5	/	/
CC(C)C(=O)NNC(=O)c1csc(-c2cccs2)n1	-10	2	-2	/	/
Cc1ccc(NC(=S)Nc2ccc3cn[nH]c3c2)cc1C	-14	-24	-10	/	/
Cc1c(S(=O)(=O)c2ccccn2)c(N)n(Cc2ccccc2)c1C	3	61*	1	8	-0.61
Oc1ccc(/C=N/Nc2nc(-c3cccnc3)nc3ccccc23)c(O)c1	-78	-3	-13	/	/
O=C(c1ccc(N2CCOCC2)c([N+](=O)[O-])c1)N1CCN(Cc2ccccc2)CC1	/	8	0	/	/
COc1ccc(S(=O)(=O)Nc2ccc(S(=O)(=O)NCC3CCCO3)cc2)cc1 (centres undefined)	/	8	-10	/	/
Cc1cccc2sc(NC(=O)CN(C)S(=O)(=O)c3cccs3)nc12	-2	56*	0	95*	-0.78	AML12 tox ATP=9
Cc1nn(-c2ccccc2)c(Cl)c1C(=O)NCCCCNC(=O)c1c(C)nn(-c2ccccc2)c1Cl	-24	16	-10	/	/
Cc1oc(-c2ccccc2)nc1CS(=O)CC(=O)NC1CCCCCC1 (centres undefined)	/	8	2	/	/
CCOc1ccc(S(=O)(=O)N2CCCC(C(=O)N3CCN(c4ccccc4)CC3)C2)cc1 (centres undefined)	/	-19	-18	/	/
Cc1ccc(C)c(C(=O)N2CCN(c3ncccn3)CC2)c1	/	57*	-3	-13	-0.17
COc1ccc(CNC(=O)C2CCCN(C(=O)Nc3ccccc3OC)C2)cc1 (centres undefined)	/	81*	3	99*	-0.73	AML12 tox ATP=10
Cc1ccnc(NS(=O)(=O)c2cccc([N+](=O)[O-])c2)c1	/	-6	0	/	/
Cc1cc(C(=O)CN2C(=O)c3ccccc3S2(=O)=O)c(C)n1-c1ccccc1	-40	65*	-3	24	-0.28
CCOc1ccc(CCNC(=O)c2ccc3ccccc3n2)cc1OCC	/	78*	5	107*	-0.78	AML12 tox ATP=22
CCOc1ccc(NS(=O)(=O)c2ccc(C(=O)N3CCC3)cc2)cc1	/	71*	1	99*	-0.56	AML12 tox ATP=14
Cc1cc(C)nc(Nc2nc3ccccc3[nH]2)n1	-6	58*	0	26	-0.94
COc1ccc(C(=O)N2CCN(c3ccc(NC(=O)c4ccco4)cc3)CC2)cc1	/	9	2	/	/
O=C(CN1C(=O)c2ccccc2S1(=O)=O)c1ccccc1	-43	7	3	/	/
O=C(Nc1ccccc1C(=O)O)/C(=C/c1ccc([N+](=O)[O-])cc1)NC(=O)c1ccc(Br)o1	-5	-8	-7	/	/
CCN=C1S/C(=C\c2ccc(N3CCOCC3)cc2C)C(=O)N1CC	-15	-5	4	/	/
COc1ccc(S(=O)(=O)N2CCCC(C(=O)NC3CC3)C2)cc1Cl (centres undefined)	/	-1	-2	/	/
SMILES	Mdm2 ligase inh	Hep lipid drop	pCIP destab	Hep lipid conf	AML12 cytotox	others
COC(=O)C1(Cc2ccc(O)cc2)OC(=O)C(O)=C1c1ccc(O)cc1 (centres undefined)	-31	-3	-3	/	/
Cc1cc2ncn(C(=O)c3ccc4c(c3)OCO4)c2cc1C	-5	/	-8	/	/
O=C(Cn1nc(-c2cccc(Cl)c2)ccc1=O)Nc1ccc(C(=O)NC2CC2)cc1	4	52*	2	87*	0.0057	AML12 tox ATP=13
CC(C)c1ccc(N(C(=O)CNC(=O)c2ccco2)C(C(=O)NC2CCCC2)c2cccnc2)cc1 (centres undefined)	/	-8	-3	/	/
COc1cc(C(=O)O)ccc1OCC(=O)N1CCOCC1	-4	/	-6	/	/
CCCCC(=O)N(Cc1ccc(-c2ccccc2-c2nn[nH]n2)cc1)[C@H](C(=O)O)C(C)C	/	9	-3	/	/
Cc1ccnc(N2CCCC(C(=O)Nc3cccc(C)c3C)C2)n1 (centres undefined)	/	-4	7	/	/
O=C(c1ccc(Cl)cc1)C1CCN(C(=O)c2ccc(F)cc2)CC1	/	1	-115	/	/
CC(C)C(=O)N(Nc1nc2ccccc2s1)C(=O)C(C)C	-13	72*	-2	70*	0.056	AML12 tox ATP=8
CCOC(=O)CN(C(=O)CSc1nnc(COc2ccc(OC)cc2)n1CC)c1ccccc1	/	6	-5	/	/
O=C(O)Cn1ccc2cc(S(=O)(=O)N3CCCCCC3)ccc21	/	-3	-1	/	/
Cc1cc(OCc2cc(C(=O)NCc3csc(C(C)C)n3)no2)cc(C)c1Cl	/	12	-9	/	/
NC(=O)C1CCN(C(=O)CCSCc2ccccc2)CC1	/	3	-6	/	/
C#CC(=O)N(c1ccc(OC)c(OC)c1)C(C(=O)NC1CCCC1)c1cccs1 (centres undefined)	-1	110*	-12	?	35*
COc1ccc(CCNC(=O)C2CC3Cn4c(nc5cc6ccccc6cc54)C3N2C)cc1 (centres undefined)	12	51*	-28	8	0.47
Cc1sc(NC(=O)Cc2ccc3c(c2)OCO3)nc1-c1ccc2c(c1)CCN2C(=O)c1ccccc1F	-17	51*	-3	83*	0.17	AML12 tox ATP=3
CCOc1ccccc1NC(=O)N1CCC(C(=O)c2ccc(F)cc2)CC1	-23	59*	-8	95*	0.0025	AML12 tox ATP=13
CCOc1ccc(NC(=O)CN(C)c2ccc(S(=O)(=O)N(C(C)C)C(C)C)cn2)cc1OCC	-17	52*	-2	84*	0.016	AML12 tox ATP=38
CCOC(=O)[C@@H]1[C@H]2COc3ccc(Br)cc3[C@@H]2N2C(=O)N(c3ccc(C(F)(F)F)cc3)C(=O)[C@@]12C	/	52*	-6	76*	-0.14	AML12 tox ATP=5
Nc1ccc(Nc2nc3ccccc3[nH]2)cc1	/	-2	0	/	/
O=C(NCc1ccco1)c1cc(-c2ccccn2)nc2ccccc12	-13	/	6	/	/
O=C(Nc1nc(-c2ccccc2)cs1)C1CCCO1 (centres undefined)	-3	18	-4	/	/
CC(=O)Nc1ccc(NC(=O)CSc2nc3ccccc3nc2N2CCCCC2)cc1	/	-3	-12	/	/
CC(C)Oc1ccc(C(=O)Nc2ccc(N3CCN(C(=O)c4ccco4)CC3)cc2)cc1	/	69*	-4	57	-0.23	AML12 tox ATP=-4
Cc1ccc(C(=O)c2c3ccc([N+](=O)[O-])cc3[n+]([O-])n2CCC(N)=O)cc1	/	-9	-15	/	/
COc1ccc(C(=O)NC=C2C(=O)OC(C)(C)OC2=O)cc1	-25	2	-1	/	/
CCCN1C(=O)/C(=C\C=C2\N(CC)c3ccccc3C2(C)C)SC1=S	-2	111*	-760	115*	0.19	AML12 tox ATP=8
CC1CCN(c2c(NCc3ccc(C(=O)N4CCN(C5CCCCC5)CC4)cc3)c(=O)c2=O)CC1	/	-15	3	/	/

Source: PubChem
